Data: ChEMBL document CHEMBL4732262, “Identification of two novel thiophene analogues as inducers of autophagy mediated cell death in breast cancer cells” (Bioorg Med Chem, 2021)
Active and inactive are the calls of the source. The calls are words filed in the database; no cut-off is given here.

Tests used:
[1] = tested on: MCF7; experiment: Induction of autophagy in human MCF7 cells assessed as increase in GABARAPL2 mRNA expression at 2.5 uM after 24 hrs by RT-PCR analysis; type: functional, cell-based
How it was run: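 MCF7 cells given 2.5 µM or DMSO for 24 h. Total RNA extracted with TRIzol and reverse-transcribed, then SYBR Green qPCR across 34 autophagy-regulatory genes (95 °C 10 min; 40 cycles of 95 °C 15 s and 60 °C 1 min). Relative expression by 2^-ΔΔCt against housekeeping genes and DMSO control, shown as log2. Two independent experiments.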

[2] = tested on: MCF7; experiment: Induction of autophagy in human MCF7 cells assessed as increase in LC3-2 conversion level at 2.5 uM after 24 hrs in presence of chloroquine by Western blot analysis; type: functional, cell-based
How it was run: (§1)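 MCF7 cells given 2.5 µM alone or combined with 50 µM chloroquine for 24 h. Western blot for cleaved PARP, p62 and LC3, with GAPDH as loading control. LC3-II/I ratio by densitometry. At least two independent experiments.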

[3] = tested on: MCF7; experiment: Induction of autophagy in human MCF7 cells assessed as increase in GADD34 protein expression at 2.5 uM after 24 hrs by Western blot analysis; type: functional, cell-based
How it was run: (§2)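 MCF7 or MDA-MB-231 cells given 2.5 µM or DMSO for 24 h, then lysed in RIPA buffer. Immunoblots probed overnight at 4 °C, followed by infrared-labelled secondary antibody for 1 h at 37 °C. Bands imaged and quantified densitometrically, with GAPDH as loading control. Representative of two independent experiments.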

[4] = tested on: MCF7; experiment: Induction of autophagy in human MCF7 cells assessed as increase in CHOP protein expression at 2.5 uM after 24 hrs by Western blot analysis; type: functional, cell-based; how it was run: as §2
[5] = tested on: MDA-MB-231; experiment: Induction of apoptosis in human MDA-MB-231 cells at 2.5 uM after 24 hrs by annexin V-FITC/Propidium iodide staining based flow cytometric analysis relative to tanshinone-1; type: functional
[6] = tested on: MCF7; experiment: Induction of autophagy in human MCF7 cells assessed as LC3-2 to LC3-1 protein ratio at 1.25 uM after 24 hrs by Western blot analysis (reference value: 0.22 to 0.8); type: functional
[7] = tested on: MCF7; experiment: Induction of autophagy in human MCF7 cells assessed as LC3-2 to LC3-1 protein ratio at 2.5 uM after 24 hrs by Western blot analysis (reference value: 0.22 to 0.8); type: functional
[8] = tested on: MDA-MB-231; experiment: Induction of apoptosis in human MDA-MB-231 cells assessed as increase in cleaved PARP level at 2.5 uM after r24 hrs by Western blot analysis; type: functional, cell-based; details: time 24.0 hrs; how it was run: as §2
[9] = tested on: MDA-MB-231; experiment: Cytotoxicity against human MDA-MB-231 cells assessed as reduction in cell viability after 24 hrs by MTT assay; type: functional, cell-based; details: MDA-MB-231, 24 h
How it was run: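 Cells seeded ~5 × 10^3 per well in 96-well plates, exposed to 0–40 µM for 24 h. MTT added at 0.5 mg/ml for 3 h, formazan dissolved in DMSO, absorbance read at 540 nm. IC50 taken from plotted curves. Duplicate wells, two independent repeats. MCF7 grown in DMEM, MDA-MB-231 in RPMI, both with 10% FBS at 37 °C and 5% CO2.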

[10] = tested on: MDA-MB-231; experiment: Induction of apoptosis in human MDA-MB-231 cells assessed as morphological changes at 2.5 uM after up to 24 hrs by phase contrast microscopic method; type: functional, cell-based; details: time hrs <=24
How it was run: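 ~5 × 10^4 cells in 6-well plates, either DMSO control or 2.5 µM. Morphology imaged at 0, 6, 12 and 24 h.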

[11] = tested on: MCF7; experiment: Induction of autophagy in human MCF7 cells expressing GFP tagged LC3-2 assessed as increase in […] puncta formation at 2.5 uM after 24 hrs by confocal microscopic analysis; type: functional, cell-based
How it was run: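 MCF7 cells (~1 × 10^6) at 70% confluency on glass-bottom dishes were transiently transfected with GFP-LC3 (Lipofectamine 3000). 24 h later they received 2.5 µM compound or DMSO for another 24 h. Nuclei were stained with Hoechst 33342 and lysosomes with LysoTracker Red DND-99, then imaged by live-cell confocal microscopy. LC3 puncta were counted in at least 10 cells from 3 fields. Two independent experiments.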

[12] = tested on: MCF7; experiment: Induction of apoptosis in human MCF7 cells assessed as increase in cleaved PARP level at 2.5 uM after r24 hrs by Western blot analysis; type: functional, cell-based; details: time 24.0 hrs; how it was run: as §2
[13] = tested on: MCF7; experiment: Induction of autophagy in human MCF7 cells assessed as increase in PPP1R15A mRNA expression at 2.5 uM after 24 hrs by PCR microarray analysis; type: functional, cell-based
How it was run: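 MCF7 cells (~10 × 10^6) were treated with 2.5 µM compound or DMSO for 24 h. Total RNA was converted to cDNA and run on an Unfolded Protein Response RT2 Profiler PCR array. Log2 fold change was computed by 2^-ΔΔCt against control cells, normalized to the mean of ACTB, B2M, GAPDH, HPRT1 and RPLPO.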

[14] = tested on: MCF7; experiment: Induction of apoptosis in human MCF7 cells assessed as increase in cleaved-PARP protein expression at 2.5 uM after 24 hrs in presence of chloroquine by Western blot analysis; type: functional, cell-based; how it was run: as §1
[15] = tested on: MCF7; experiment: Induction of autophagy in human MCF7 cells assessed as increase in LC3-2 to LC3-1 protein ratio at 2.5 uM after 24 hrs by Western blot analysis; type: functional, cell-based
How it was run: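 MCF7 cells (~5 × 10^6) left untreated (DMSO control) or exposed to 2.5 µM compound for 24 h. Lysed in RIPA buffer, probed overnight at 4 °C, then given infrared-tagged secondary antibodies for 1 h at 37 °C and imaged by infrared scanning. LC3-II/I ratio and p62 taken by densitometry with GAPDH as loading control. Two independent experiments.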

[16] = tested on: MCF7; experiment: Induction of autophagy in human MCF7 cells assessed as increase in LC3-2 conversion level after 24 hrs by Western blot analysis; type: functional, cell-based; details: dose 1.25-5 µM
How it was run: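 MCF7 cells exposed for 24 h to 0, 1.25, 2.5 or 5 µM. Western blot with GAPDH as loading control. LC3-II/I ratio obtained by densitometry. At least two independent experiments.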

[17] = tested on: MDA-MB-231; experiment: Induction of apoptosis in human MDA-MB-231 cells assessed as late apoptotic cells at 2.5 uM after 24 hrs by annexin V-FITC/Propidium iodide staining based flow cytometric analysis (reference value: 0.08%); type: functional
[18] = tested on: MCF7; experiment: Induction of apoptosis in human MCF7 cells at 2.5 uM after 24 hrs by annexin V-FITC/Propidium iodide staining based flow cytometric analysis relative to tanshinone-1; type: functional
[19] = tested on: MCF7; experiment: Induction of apoptosis in human MCF7 cells at 2.5 uM after 24 hrs by annexin V-FITC/Propidium iodide staining based flow cytometric analysis relative to tanshinone-2A; type: functional

O=C1C(=O)c2sccc2-c2ccccc21
Activity [1]: Active | Activity [2]: inactive | Activity [3]: Active | Activity [4]: Active | fold change (FC) [5]: >=2 | Ratio [6]: 0.53 | Ratio [7]: 7.14 | Activity [8]: Active | IC50 [9]: 2960 nM | Activity [10]: Active | Activity [11]: Active | Activity [12]: Active | Activity [13]: Active | Activity [14]: inactive | Activity [15]: Active | Activity [16]: Dose-dependent effect | Activity [17]: 14.9% | fold change (FC) [18]: >=2 | fold change (FC) [19]: >=2

O=C1C(=O)c2ccsc2-c2ccccc21
Activity [1]: Active | Activity [2]: inactive | Activity [3]: Active | Activity [4]: Active | fold change (FC) [5]: >=2 | Ratio [6]: 10.2 | Ratio [7]: 16.3 | Activity [8]: Active | IC50 [9]: 2600 nM | Activity [10]: Active | Activity [11]: Active | Activity [12]: Active | Activity [13]: Active | Activity [14]: inactive | Activity [15]: Active | Activity [16]: Dose-dependent effect | Activity [17]: 10.9% | fold change (FC) [18]: >=2 | fold change (FC) [19]: >=2
